According to ChEMBL document CHEMBL1122739, “Potential inhibitors of nucleotide biosynthesis. 2. Halomethyl ketone derivatives of pyrimidine nucleosides” (J Med Chem, 1984):
pIC50: −log10 of the molar value.

What was measured:
Mus musculus [1] = experiment: Activity against P388 leukemia was determined in vivo. The percent increase in life span at a compound dose of 25 mg/kg.; assay type: functional
In short: (§1)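 P388 leukemia in vivo; dosing given as a single injection on days 1-5. Read-out is the percent increase in life span relative to untreated controls.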

[2] = Half-life period determined in water at room temperature.; assay type: ADME
HEp-2 = experiment: Concentration that produces 50 % inhibition of cloning of H.Ep.-2 cells in suspension culture, over a 12-day period; assay type: functional, cell-based; details: Homo sapiens, HEp-2, 288 h; read-out: I50
In short: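 H.Ep.-2 cells tested by cloning over a 12-day period. I50 is the concentration giving 50% inhibition of colony formation relative to untreated control growth.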

L1210 = experiment: Concentration that produces 50 % inhibition of proliferation of L1210 cells in suspension culture in 48 h,; assay type: functional, cell-based; details: Mus musculus, L1210, 48 h; read-out: I50
In short: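 L1210 cells grown in suspension culture for 48 h with compound. I50 is the concentration giving 50% inhibition of proliferation relative to control growth.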

[3] = Ratio of the cytotoxic concentrations (I50''s) against H.Ep.-2 and L1210 cells.; assay type: functional
Mus musculus [4] = experiment: Activity against P388 leukemia was determined in vivo. The percent increase in life span at a compound dose of 100 mg/kg.; assay type: functional; in short: as §1
Mus musculus [5] = experiment: Activity against P388 leukemia was determined in vivo. The percent increase in life span at a compound dose of 12.5 mg/kg.; assay type: functional; in short: as §1
Mus musculus [6] = experiment: Activity against P388 leukemia was determined in vivo. The percent increase in life span at a compound dose of 50 mg/kg.; assay type: functional; in short: as §1
[7] = Ratio of the cytotoxic concentrations (I50's) against H.Ep.-2 and L1210 cells.; assay type: functional
Mus musculus [8] = experiment: Activity against P388 leukemia was determined in vivo. The percent increase in life span at a compound dose of 200 mg/kg.; assay type: functional; in short: as §1

| Compound | ILS at 25 mg/kg (Mus musculus [1]) | half-life [2] | pIC50 (HEp-2) | pIC50 (L1210) | Ratio [3] | ILS at 100 mg/kg (Mus musculus [4]) | ILS at 12.5 mg/kg (Mus musculus [5]) | ILS at 50 mg/kg (Mus musculus [6]) | Ratio [7] | ILS at 200 mg/kg (Mus musculus [8]) |
| --- | --- | --- | --- | --- | --- | --- | --- | --- | --- | --- |
| Cc1cn(C2CC(O)C(CCC(=O)CI)O2)c(=O)[nH]c1=O (stereo not given) | 16% | 4 h | 4.77 | 4.70 | 16 | – | – | – | – | – |
| Cc1cn(C2CC(O)C(C(=O)Nc3ccc(C(=O)CCl)cc3)O2)c(=O)[nH]c1=O (stereo not given) | – | > 52 h | 4.52 | 4.55 | 14 | 14% | – | – | – | – |
| Cc1cn(C2CC(O)C(CCC(=O)CBr)O2)c(=O)[nH]c1=O (stereo not given) | – | 1.8 h | 4.26 | 3.96 | 16 | – | 16% | – | – | – |
| Cc1cn(C2CC(O)C(CCC(=O)CCl)O2)c(=O)[nH]c1=O (stereo not given) | – | > 52 h | 4.60 | 4.18 | – | – | – | 10% | 10 | – |
| Cc1cn(C2CC(O)C(CNC(=O)c3ccc(C(=O)CBr)cc3)O2)c(=O)[nH]c1=O (stereo not given) | – | 1 h | < 4.40 | < 4.15 | 15 | – | – | 15% | – | – |
| Cc1cn(C2CC(O)C(C(=O)Nc3ccc(C(=O)CBr)cc3)O2)c(=O)[nH]c1=O (stereo not given) | – | 4 h | 4.92 | 5.22 | 38 | – | – | – | – | 38% |
| Cc1cn(C2CC(O)C(C(=O)Nc3ccc(C(=O)CI)cc3)O2)c(=O)[nH]c1=O (stereo not given) | 5% | 13 h | 4.54 | 5.10 | 5 | – | – | – | – | – |
